The source made the active and inactive calls. The rule behind the calls is not given here.
Tests used:
[1] = system: Human immunodeficiency virus 1; assay: Antiviral activity against HIV1 3B Y181C resistant mutant in human MT4 cells assessed as protection against viral induced cytopathogenicity by MTT assay; assay type: functional, organism-based; conditions: Human immunodeficiency virus 1, 3B
Procedure, shortened: (§1)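 MT-4 cells infected with HIV-1 carrying the NNRTI-resistance mutation were assayed for protection from virus-induced cytopathogenicity, read out as cell viability by MTT. EC50 is the compound concentration giving 50% protection. Values are means of three separate experiments, with variation among triplicate samples under 10%. Efavirenz served as the reference.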

[2] = system: Human immunodeficiency virus 1; assay: Antiviral activity against HIV1 3B Y181C/K103N double mutant in human MT4 cells assessed as protection against viral induced cytopathogenicity by MTT assay; assay type: functional, organism-based; procedure, shortened: as §1
[3] = system: Human immunodeficiency virus 1; assay: Antiviral activity against wild type HIV1 3B in human MT4 cells assessed as protection against viral induced cytopathogenicity by MTT assay; assay type: functional, organism-based; conditions: Human immunodeficiency virus 1, 3B
Procedure, shortened: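 MT-4 cells infected with HIV-1; 50% protection from virus-induced cytopathogenicity read by MTT method; EC50 in micromolar; mean of three separate experiments, triplicate samples varying under 10%.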

[4] = Selectivity index, ratio of CC50 for human MT4 cells to EC50 for HIV1 3B; assay type: toxicity, cell-based; conditions: read-out: Ratio CC50/EC50
Procedure, shortened: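 Ratio of CC50 in mock-infected MT-4 cells to EC50 for protection from HIV-1 cytopathogenicity, both read by MTT method.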

[5] = Cytotoxicity against mock-infected human MT4 cells by MTT assay; assay type: cell-based
Procedure, shortened: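 Mock-infected MT-4 cells, tested in parallel with the antiviral assay; viability read by MTT method; CC50 is the concentration lowering viability by 50%; mean of three separate experiments, triplicate variation under 10%.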

[6] = system: Human immunodeficiency virus 1; assay: Antiviral activity against HIV1 3B K103R resistant mutant in human MT4 cells assessed as protection against viral induced cytopathogenicity by MTT assay; conditions: Human immunodeficiency virus 1, 3B

Compound	EC50 [1] [µM]	Activity [2]	EC50 [3] [µM]	selectivity ratio [4]	CC50 [5] [µM]	EC50 [6] [µM]
Cc1ccc2c(c1)C(=O)N(CCOC(=S)Nc1ccc(F)cc1)C2=O	68	inactive	0.03	3330	100	–
Cc1ccc(NC(=S)OC[C@@H](C)N2C(=O)c3ccccc3C2=O)cc1	9	inactive	0.07	1090	76	–
CC(C)(C)c1ccc2c(c1)C(=O)N(CCOC(=S)Nc1ccc(Cl)cc1)C2=O	–	inactive	1.2	45.8	55	–
O=C(O)c1ccccc1C(=O)NCCOC(=S)Nc1ccc(F)cc1F	–	inactive	3.8	> 26.3	> 100	–
Cc1ccc2c(c1)C(=O)N(CCOC(=S)Nc1ccc(Cl)c([N+](=O)[O-])c1)C2=O	30	inactive	0.05	> 2000	> 100	–
O=C1c2ccccc2C(=O)N1CCOC(=S)NCC1CCCCC1	–	inactive	1.1	> 91	> 100	–
CC(=O)c1ccc(NC(=S)OCCN2C(=O)c3ccc(C)cc3C2=O)cc1	–	inactive	0.07	> 1430	> 100	–
Cc1ccc(NC(=S)OCCN2C(=O)c3ccccc3C2=O)cc1Cl	–	inactive	0.8	> 125	> 100	–
CC(C)(C)CC(C)(C)NC(=S)OCCN1C(=O)c2ccccc2C1=O	–	inactive	60	> 1.7	> 100	–
O=C1c2ccccc2C(=O)N1CCOC(=S)Nc1cc(F)cc(F)c1	–	inactive	9	> 11.1	> 100	–
C[C@@H](COC(=S)Nc1ccc(Cl)cc1)N1C(=O)c2ccccc2C1=O	–	inactive	0.2	420	84	–
C[C@H](COC(=S)Nc1ccc(Cl)cc1)NC(=O)c1ccccc1C(=O)O	18	inactive	0.3	> 333	> 100	–
Cc1ccc2c(c1)C(=O)N(CCOC(=S)Nc1ccc(Cl)c(C(F)(F)F)c1)C2=O	–	inactive	2.4	17.9	43	–
S=C(NCCc1ccccn1)Nc1ccc(Br)cn1 [TROVIRDINE]	15	–	0.02	3000	–	–
COc1ccc(NC(=S)OCCN2C(=O)c3ccc(C)cc3C2=O)cc1	44	inactive	0.03	> 3330	> 100	–
Cc1ccc2c(c1)C(=O)N(C(C)COC(=S)Nc1ccc(Cl)cc1)C2=O (racemic)	4	inactive	0.06	567	34	–
C[C@H](COC(=S)Nc1ccc(Cl)cc1)N1C(=O)c2ccccc2C1=O	1.3	inactive	0.01	4800	48	4.8
O=C1c2ccccc2C(=O)N1CCOC(=S)Nc1ccc(Cl)c(Cl)c1	–	inactive	0.2	> 500	> 100	–
Cc1ccc(NC(=S)OCC(C)N2C(=O)c3ccc(C)cc3C2=O)cc1 (racemic)	12	inactive	0.1	410	41	–

Compound	EC50 [1] [µM]	Activity [2]	EC50 [3] [µM]	selectivity ratio [4]	CC50 [5] [µM]	EC50 [6] [µM]
COc1ccc(CCNC(=S)OCCNC(=O)c2ccccc2C(=O)O)cc1OC	–	inactive	63	1.6	100	–
Cc1ccc2c(c1)C(=O)N(CCOC(=S)Nc1ccc(C)c(Cl)c1)C2=O	–	inactive	0.4	165	66	–
O=C1c2ccccc2C(=O)N1CCOC(=S)Nc1c(F)cc(F)cc1F	–	inactive	2	> 50	> 100	–
Cc1ccc2c(c1)C(=O)N(CCOC(=S)NC1CCCCC1)C2=O	–	inactive	0.3	> 333	> 100	–
O=C1c2ccccc2C(=O)N1CCOC(=S)NCCc1ccccc1	–	inactive	9.2	> 10.9	> 100	–
CCc1ccc(NC(=S)OCCN2C(=O)c3ccc(C)cc3C2=O)cc1	16	inactive	0.02	2150	43	–
Cc1ccc(NC(=S)OC[C@@H](C)NC(=O)c2ccccc2C(=O)O)cc1	–	inactive	2.3	> 43.5	> 100	–
Cc1ccc(NC(=S)OCCN2C(=O)c3ccc(C(C)(C)C)cc3C2=O)cc1	–	inactive	1.5	28	42	–
Cc1ccc2c(c1)C(=O)N(CCOC(=S)Nc1ccc(C#N)cc1)C2=O	4.5	inactive	0.01	5700	57	–
O=C1c2ccccc2C(=O)N1CCOC(=S)Nc1cc(F)ccc1F	–	inactive	8	> 12.5	> 100	–
O=C(O)c1ccccc1C(=O)NCCOC(=S)Nc1cc(F)ccc1F	–	inactive	51	> 2	> 100	–
O=C1Nc2ccc(Cl)cc2[C@@](C#CC2CC2)(C(F)(F)F)O1 [EFAVIRENZ]	0.02	–	–	–	–	–
COc1ccc(NC(=S)OCCN2C(=O)c3ccccc3C2=O)cc1OC	–	inactive	3.5	> 28.6	> 100	–
Cc1ccc(NC(=S)OCCN2C(=O)c3ccc(C)cc3C2=O)cc1	–	inactive	0.02	3450	69	–
O=C1c2ccccc2C(=O)N1CCOC(=S)Nc1ccc(Cl)c([N+](=O)[O-])c1	2.8	inactive	0.05	> 2000	> 100	–
O=C1c2ccccc2C(=O)N1CCOC(=S)Nc1ccc(F)cc1F	–	inactive	0.5	> 200	> 100	–
Cc1cc(Br)cc(C)c1NC(=S)OCCN1C(=O)c2ccccc2C1=O	–	inactive	9	> 11.1	> 100	–
Cc1ccc2c(c1)C(=O)N(CCOC(=S)Nc1ccc(I)cc1)C2=O	9	inactive	0.01	8900	89	–

— ChEMBL document CHEMBL1137716, “Novel modifications in the series of O-(2-phthalimidoethyl)-N-substituted thiocarbamates and their ring-opened congeners as non-nucleoside HIV-1 reverse transcriptase inhibitors” (Eur J Med Chem, 2009)
